TAAR1 agonist: human TAAR1 agonists, primary screen, Fluo-8 calcium fluorescence, CHO RD-HGA16 cells | activation, % at 3 µM | vehicle wells 0%, saturating PEA agonist 100% | Trace amine-associated receptor 1 (Homo sapiens), Q96RJ0 | 0.99% of 360,000 active;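 active = activation above the mean activation of all test compounds in the run plus 3 SD, cut at about 38% in these data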
Target sequence (Q96RJ0 whole entry, looked up): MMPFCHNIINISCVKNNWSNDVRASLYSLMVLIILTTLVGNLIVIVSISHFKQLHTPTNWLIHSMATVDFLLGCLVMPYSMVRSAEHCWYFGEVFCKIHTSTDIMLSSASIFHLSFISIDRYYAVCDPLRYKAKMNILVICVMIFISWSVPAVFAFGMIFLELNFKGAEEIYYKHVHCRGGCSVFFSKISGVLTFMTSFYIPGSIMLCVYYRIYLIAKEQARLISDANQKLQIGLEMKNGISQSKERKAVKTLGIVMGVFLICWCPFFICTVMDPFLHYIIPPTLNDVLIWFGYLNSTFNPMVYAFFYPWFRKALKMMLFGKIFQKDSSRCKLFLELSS
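System: CHO-derived RD-HGA16 cells with stable Gα16 and human TAAR1 / Times: 17-24 h plating, Fluo-8 75 min 37 °C, 30 min RT / Technique: calcium-sensitive Fluo-8 signal, excitation 470-495, emission 515-575 nm / Measure: % activation relative to PEA EC100 response / Benchmarks: DMSO and PEA EC100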
TAAR1 antagonist: human TAAR1 antagonists, primary screen, Fluo-8 calcium fluorescence, CHO RD-HGA16 cells; inhibition, % at 3 µM; 1.5% of 360,000 active; AID 624466, 2012; antagonist; Trace amine-associated receptor 1 (Homo sapiens), Q96RJ0;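 active = inhibition above a per-plate cutoff, the mean inhibition of test compounds on that plate plus 3 SD, cut at about 49% in these data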;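 note: 0% = DMSO plus EC80 beta-PEA response and 100% = DMSO alone without agonist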
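Test system – hTAAR1-expressing CHO RD-HGA16 cells, Gα16-coupled · Also added – β-PEA at EC80 concentration, post-compound challenge · Compound – 3 µM, single point · Incubation – dye loading 75 min at 37 °C, then 30 min room temperature · Measured by – Fluo-8 intracellular calcium dye fluorescence, real-time kinetic reads · Benchmarks – vehicle and agonist controls · Replicates – singlicate, one well per test compound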
V1aR counter: agonists of human V1a receptor, primary screen, counter-screen for OXTR agonist project, fluorescence, CHO-V1R cells; Vasopressin V1a receptor (Homo sapiens), P37288; Fluo-8 calcium fluorescence, agonist mode; 0% DMSO, 100% 3 nM vasopressin; activation, % at 3 µM; 0.25% of 320,000 active; AID 2797, 2010;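 active = activation above the mean activation of all tested compounds plus 3 SD, per screening run, cut at about 20% in these data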;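 note: signal is peak over basal fluorescence ratio across a 100 second FLIPR read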
OXTR potentiator: human OXTR potentiators, primary screen, fluorescence, CHO-OTR cells, Fluo-8 calcium; Oxytocin receptor (Homo sapiens), P30559; Fluo-8 calcium fluorescence, potentiator mode; 0% = oxytocin EC15, 100% = EC100; activation, % at 3 µM; 0.061% of 320,000 active;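 active = activation above that plate's cutoff, the mean activation of tested compounds plus 3 SD, cut at about 6.6% in these data, passing the limit was not always enough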;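 note: 100% uses oxytocin at 75 nM as the full agonist control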
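Assay system: CHO cell line stably expressing human OTR | Also added: Oxytocin at about EC15, sub-maximal agonist stimulus | Times: Compound 6 min at room temperature before oxytocin, 100 s read | Measured by: Fluo-8 intracellular calcium fluorescence, ex 470-495, em 515-575 nm | Controls: EC15 oxytocin alone as 0%, 75 nM oxytocin as 100%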
OXTR ag: human OXTR agonists, primary screen, fluorescence, CHO-OTR cells, Fluo-8 calcium. Oxytocin receptor (Homo sapiens), P30559. Fluo-8 calcium fluorescence; normalized: DMSO 0%, oxytocin 100%. activation, % at 3 µM. 0.32% of 320,000 active. AID 2435, 2010;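 active = activation above the mean of all tested compounds plus 3 SD, cutoff set per screening run, cut at about 20% in these data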;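 note: peak over basal fluorescence ratio from a 100 s FLIPR kinetic read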
* marks the source's active call; other numbers are inactive results. Only some compounds are listed: those with a hit (about 2.3% of all), similar ones and a draw of the others.

What do the screens show for `COc1ccc(CCNC(=O)c2cc(C(=O)c3cc(C)ccc3O)cn(CCc3ccc(OC)cc3)c2=O)cc1`?
TAAR1 agonist: 4; TAAR1 antagonist: 54*; V1aR counter: 1; OXTR potentiator: -8; OXTR ag: 1

Results for O=C(Cc1ccc(Br)cc1)Nc1ccc(S(=O)(=O)N2CCCC2)cc1 ?
TAAR1 agonist: 38*; TAAR1 antagonist: 6; V1aR counter: 8; OXTR potentiator: -6; OXTR ag: 8

How did CCCN1C(=O)/C(=C/c2ccc(N3CCCC3)c(C)c2)NC1=S do in these assays?
TAAR1 agonist: 129*; TAAR1 antagonist: 99*; V1aR counter: 113*; OXTR potentiator: -24; OXTR ag: 112*

What do the screens show for `Cc1ccc(-n2cc(-c3ccccc3)c3c(N4CCOCC4)ncnc32)cc1`?
TAAR1 agonist: 6; TAAR1 antagonist: 54*

What do the screens show for `CCOc1ccc2[nH]c3c(NCCO)ncnc3c2c1`?
TAAR1 agonist: 4; TAAR1 antagonist: -2

How did C[C@H](CO)N1C[C@H](C)[C@@H](CN(C)C(=O)Nc2ccc(C(F)(F)F)cc2)OCc2cn(nn2)CCCC1=O do in these assays?
TAAR1 agonist: 6; TAAR1 antagonist: -8

Results for COc1ccc2c(c1)C=C(CN1CCC(CO)(CCc3ccccc3)CC1)CO2 ?
TAAR1 agonist: 10; TAAR1 antagonist: 7; V1aR counter: 2; OXTR potentiator: -4; OXTR ag: 3

Results for CN(Cc1ccc(OC(F)F)cc1)C(=O)c1cccc(S(=O)(=O)N2CCN(c3ccccc3)CC2)c1 ?
TAAR1 agonist: 9; TAAR1 antagonist: 75*

What do the screens show for `CCCCCCCCOC(=O)c1c(CSC(=N)N)n(C)c2cc(Br)c(OC(C)=O)cc12`?
TAAR1 agonist: 90*; TAAR1 antagonist: -16; V1aR counter: 10; OXTR potentiator: 1; OXTR ag: 10

How did COC(=O)[C@]12C[C@H](CC(=O)NCc3cccs3)C(=O)N(CCc3ccc(OC)c(OC)c3)C1=C[C@H](C(C)(C)C)O[C@@H]2C do in these assays?
TAAR1 agonist: 0; TAAR1 antagonist: -18

Results for CC(C)(C)c1ccc(C(=O)Nc2ccccc2NC(=O)c2ccco2)cc1 ?
TAAR1 agonist: 6; TAAR1 antagonist: 49*; V1aR counter: -1; OXTR potentiator: -12; OXTR ag: -2

What do the screens show for `CN[C@H]1C[C@@H](c2ccccc2Br)N(C(C)=O)C[C@H]1CO`?
TAAR1 agonist: 2; TAAR1 antagonist: -16

What do the screens show for `O=C1C=C(c2ccc(F)nc2)CCC1`?
TAAR1 agonist: 7; TAAR1 antagonist: 9; V1aR counter: 0; OXTR potentiator: -3; OXTR ag: 0

How did COc1cccc(NC(=O)Nc2ccc3c(c2)N(C)C(=O)CS3)c1 do in these assays?
TAAR1 agonist: 23; TAAR1 antagonist: 69*; V1aR counter: 5; OXTR potentiator: -23; OXTR ag: 4

What do the screens show for `Cc1cccc(N2CCN(C(=O)c3ccc4c(=O)[nH]c5c(C(=O)NC6CCCC6)sc(=S)n5c4c3)CC2)c1C`?
TAAR1 agonist: 3; TAAR1 antagonist: 21

Compound activity from PubChem.
